# Source: PubChem (The Scripps Research Institute Molecular Screening Center)
# TRPN1 ag: agonists of zebrafish TRPN1 channel; 220,000 compounds, 0.18% hits; activation, % at 3 µM; HEK293 zebrafish TRPN1-YFP, Fluo-8 calcium fluorescence; 100% = response to 87 µM carbachol; AID 1424;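 active = activation above its plate's cutoff, the mean activation of test wells on that plate plus 3 SD, cut at about 19% in these data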
#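 Material – zebrafish TRPN1-YFP in HEK293 cells · Doses – 3 µM single point · Schedule – dye 1 h 37 °C plus 30 min RT · Signal – Fluo-8 calcium fluorescence, excitation 470-495 nm, emission 515-575 nm · Read-out – % activation versus carbachol response · Control set – carbachol high, DMSO low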
# OXTR potentiate: potentiators of human oxytocin receptor; P30559; AID 2445; CHO-OTR cells, Fluo-8 calcium fluorescence, potentiator mode; 0% = oxytocin EC15, 100% = EC100; activation, % at 3 µM; 320,000 compounds, 0.061% hits;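 active = activation above that plate's cutoff, the mean activation of tested compounds plus 3 SD, cut at about 6.6% in these data, passing the limit was not always enough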
# Target sequence (P30559 whole entry, looked up): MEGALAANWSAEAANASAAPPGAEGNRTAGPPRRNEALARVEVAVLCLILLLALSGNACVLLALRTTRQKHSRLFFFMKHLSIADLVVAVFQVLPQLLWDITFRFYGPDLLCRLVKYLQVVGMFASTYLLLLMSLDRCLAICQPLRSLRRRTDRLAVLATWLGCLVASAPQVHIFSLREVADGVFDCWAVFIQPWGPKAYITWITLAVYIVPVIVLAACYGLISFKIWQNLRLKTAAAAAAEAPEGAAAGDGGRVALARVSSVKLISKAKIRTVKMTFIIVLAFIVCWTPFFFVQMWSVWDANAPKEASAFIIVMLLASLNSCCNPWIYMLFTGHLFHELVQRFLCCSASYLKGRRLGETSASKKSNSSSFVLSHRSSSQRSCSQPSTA
#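 Material: human OTR in CHO cells. Compound: 3.0 µM, one dose. Timing: compound 6 min at room temperature before oxytocin, 100 s read. Evaluation: % activation of max/min ratio relative to oxytocin controls. Replication: single well per compound, singlicate. Signal: Fluo-8 calcium dye fluorescence.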
# TRPML3 ag: human mucolipin-3 channel agonism. Q8TDD5. HEK293 TRPML3-YFP, Fluo-8 calcium fluorescence; 100% = the carbachol control signal. AID 1448. activation, % at 3 µM. 220,000 compounds, 0.29% hits;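 active = activation above its plate's cutoff, the mean activation of the plate's test wells plus 3 SD, cut at about 12% in these data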
#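 Material: HEK293 cells stably carrying human TRPML3-YFP; compound dosing: single dose, 3 µM final nominal compound, 0.3% DMSO final; incubation: 1-h 37 °C dye load, 5-s basal, 120-s post-compound reads; technique: Fluo-8 intracellular calcium fluorescence, excitation 470-495 nm, emission 515-575 nm; read-out basis: percent activation from peak-to-basal fluorescence ratio, scaled between DMSO and carbachol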
# V1R ag counter: activates human V1a receptor in oxytocin agonist counter-screen; AID 2797; activation, % at 3 µM; 320,000 compounds, 0.25% hits; P37288; CHO-V1R cells, Fluo-8 calcium fluorescence, agonist mode; 0% DMSO, 100% 3 nM vasopressin;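 active = activation above the mean activation of all tested compounds plus 3 SD, per screening run, cut at about 20% in these data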;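 also: signal is peak over basal fluorescence ratio across a 100 second FLIPR read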
# OXTR ag: agonists of human oxytocin receptor; CHO-OTR cells, Fluo-8 calcium fluorescence; normalized: DMSO 0%, oxytocin 100%; AID 2435; activation, % at 3 µM; 320,000 compounds, 0.32% hits; P30559;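 active = activation above the mean of all tested compounds plus 3 SD, cutoff set per screening run, cut at about 20% in these data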;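 also: peak over basal fluorescence ratio from a 100 s FLIPR kinetic read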
# OXTR pot confirm: human OXTR potentiation, confirmation; CHO-OTR cells, Fluo-8 calcium fluorescence; scaled from low-dose to maximal oxytocin; activation, % at 3 µM; shares compounds with OXTR potentiate; AID 434985; 180 tested, under 10 active;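 active = mean percent activation over triplicates above a cutoff set from solvent-only control plates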;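 also: compounds tested in the presence of an EC15 dose of oxytocin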
# V1aR agonist cf: human V1a receptor agonism, confirmation; AID 434964; CHO-V1R cells, Fluo-8 calcium fluorescence, agonist; activation, % at 3 µM; shares compounds with V1R ag counter; 180 compounds, 20% hits;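 active = average activation exceeds primary screen hit cutoff, cut at about 21% in these data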;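 also: peak over basal fluorescence ratio during a 100 s FLIPR read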
# OXTR ag counter: counter-screen for V1a receptor agonists: oxytocin receptor agonists | shares compounds with V1R ag counter | CHO-OTR cells, Fluo-8 calcium fluorescence, agonist | activation, % at 3 µM | 180 compounds, 10% hits;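 active = mean activation over three repeats above the cutoff from the earlier oxytocin receptor agonist screen, cut at about 20% in these data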;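 also: peak over minimum fluorescence ratio within a 100 second FLIPR read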
# A number is an active result; i = inactive; nt = not tested or not shown; ! = not active in a repeat. Only some compounds are listed: those with a hit (about 0.58% of all), similar ones and a draw of the others.
SMILES,TRPN1 ag,OXTR potentiate,TRPML3 ag,V1R ag counter,OXTR ag,V1aR agonist cf,OXTR ag counter,others
Cc1cccc(NC(=S)NNC(=O)c2ccco2)c1,i,i,i,23,i,i,i,
CC(C)(C)NC(=O)CN(C(=O)c1snc(C(=O)NC2CCCCC2)c1N)c1ccc(F)cc1,nt,i,nt,i,i,nt,nt,
COc1ccc(C(=O)O)cc1S(=O)(=O)N(CCc1ccccc1)Cc1ccccc1,i,i,i,25,i,i,i,
O=C(COc1ccccc1[N+](=O)[O-])N/N=C/c1ccc(O)c([N+](=O)[O-])c1,i,i,i,67,i,i,i,
CC(C)(C)c1ccc(NC(=O)C2=CC=CN3CCS(=O)(=O)N=C23)cc1,nt,i,nt,i,i,nt,nt,
O=C(Nc1nnc(-c2ccc3c(c2)CCCC3)o1)c1ccccc1,i,i,i,34,i,i,i,
CN(C)NC(=S)Nc1cccc(C(F)(F)F)c1,i,i,i,i,i,nt,nt,
N#C/C(=C/c1ccc(-c2ccc(S(N)(=O)=O)cc2)o1)C(=O)Nc1ccccc1,i,i,i,i,i,nt,nt,
c1ccc(CN(Cc2ccccc2)c2ncnc3c2nnn3Cc2ccccc2)cc1,i,i,i,i,i,nt,nt,
O=c1oc2ccc3ccccc3c2cc1-c1nnc(-c2ccccc2)o1,i,i,i,i,i,nt,nt,
O=C(CSc1cc(Cl)ccc1Cl)NCCN1C(=O)CSC1=O,nt,i,nt,i,i,nt,nt,
COc1cccc(N2CCN(c3ccc(S(=O)(=O)N4CCN(C)CC4)cc3[N+](=O)[O-])CC2)c1,nt,i,nt,21,i,i,i,
CCC[C@@H]1C[C@@H](C(=O)N[C@@H](C2O[C@H](SC)[C@H](O)[C@@H](O)[C@H]2O)[C@H](C)Cl)N(C)C1 (stereo partly specified),i,i,i,43,i,i,i,
CCN1C(=S)SC(=O)C1=C1C=C(C)N(Cc2ccco2)C(C)=C1,i,i,i,24,i,23,i,
COc1ccc(NC(=O)CN2C(=O)/C(=C3\SC(=S)N(C4CCS(=O)(=O)C4)C3=O)c3ccccc32)cc1 (stereo unspecified),i,i,i,22,i,i,i,
N#Cc1cccc(NC(=O)CSc2ccc3c4c(cccc24)C(=O)c2ccccc2-3)c1,i,i,i,41,i,107,84,
Cc1ccc(NC(=O)CN(C)C(=O)CSc2nccn2C)cc1,nt,i,nt,i,i,nt,nt,
Cc1ccc(S(=O)(=O)N(C)c2ccc3ccccc3c2)cc1,i,i,i,i,i,nt,nt,
COc1ccc(Nc2cc(C(=O)NCCCOC(C)C)c3ccccc3n2)c(OC)c1,nt,i,nt,25,i,i,i,
Cc1cccc(N2C(=O)c3cccc4cccc(c34)C2=O)c1,nt,i,nt,i,i,nt,nt,
COc1ccc(C(=O)O)cc1S(=O)(=O)N(C)CCc1cccnc1,i,i,i,i,i,nt,nt,
O=C(O)c1cccc(-n2cccc2/C=C2/SC(=O)N(CC(=O)N3CCCC3)C2=O)c1,nt,i,nt,i,i,nt,nt,
Nc1c(C(=O)NCc2ccc3c(c2)OCO3)nnn1Cc1ccc(Br)cc1,i,i,i,37,i,i,23,
CCOC(=O)c1[nH]c(C)c(C(=O)N2CCN(c3ccc(OC)cc3)CC2)c1C,i,i,i,i,i,nt,nt,
CCOc1cc(/C=C2\CCCc3c2nc2ccccc2c3C(=O)O)ccc1OC,nt,i,nt,60,i,i,i,
SMILES,TRPN1 ag,OXTR potentiate,TRPML3 ag,V1R ag counter,OXTR ag,V1aR agonist cf,OXTR ag counter,others
N#CCCN(CCC#N)C(=O)C1c2ccccc2Oc2ccccc21,nt,i,nt,26,i,i,i,
CCOC(=O)c1[nH]c(CN2CCN(c3ccc(OC)cc3)CC2)c(C(=O)OCC)c1C,nt,i,nt,24,i,i,22,
COC(=O)c1ccccc1NC(=O)C(C)n1nc(C)c2c(C)n(-c3ccccc3)nc2c1=O (stereo unspecified),nt,i,nt,23,i,i,i,
CCCCCCCCCCOC(=O)Cn1c(COc2ccc(OC)cc2)[n+](C)c2ccccc21,nt,i,nt,30,22!,i,i,
Cc1cccc(CC2CC(=O)N(c3ccccc3)C2=O)c1 (stereo unspecified),i,i,i,i,i,nt,nt,
CCOC(=O)c1c(NC(=O)CC)sc2c1CCN(Cc1ccccc1)C2,nt,i,nt,22,i,i,i,
CC1(CCc2ccc3c(c2)OCO3)NCCc2c1[nH]c1ccccc21 (stereo unspecified),nt,i,nt,30,i,i,22,
CCN(CC)CCCNC(=O)c1cc(Nc2ccc(OC)cc2)nc2ccccc12,nt,i,nt,i,i,nt,nt,
COc1ccc(C(=O)/C(C#N)=N/Nc2ccccc2[N+](=O)[O-])cc1,i,i,i,i,i,nt,nt,
COc1ccc(S(=O)(=O)NC2CCCCCC2)cc1C(N)=O,nt,i,nt,i,i,nt,nt,
CC(=O)Nc1ccc(N=Cc2c(O)c(C(=O)Nc3ccccc3)cc3ccccc23)cc1,i,i,i,38,i,193,169,
C#CCOCCOCCOCCNc1nc(N2CCN(C(=O)CCCCCCCCCCNC(=O)[C@H](CCCCN)n3cc(CCCC(=O)O)nn3)CC2)nc(N2CCN(C(=O)CCCCCCCCCCNC(=O)[C@@H]([C@H](C)O)n3cc(C)nn3)CC2)n1,nt,i,nt,21,i,i,i,
C#CCOCCOCCOCCNc1nc(N2CCN(C(=O)CCCCCCCCCCNC(=O)[C@H]([C@@H](C)CC)n3cc(CCCCCN)nn3)CC2)nc(N2CCN(C(=O)CCCCCCCCCCNC(=O)[C@H](CCCCN)n3cc(CCCC(=O)O)nn3)CC2)n1,nt,i,nt,20,i,i,i,
c1ccc(-c2noc(CSc3nc4ccccc4o3)n2)cc1,i,13,i,i,i,nt,nt,OXTR pot confirm=i
CC(C)CN1C(=O)/C(=C/c2c(N3CCc4ccccc4C3)nc3ccccn3c2=O)SC1=S,i,nt,i,nt,nt,nt,nt,
COC(=O)C(NC(=O)c1ccccc1Cl)(Nc1ncc(S(=O)(=O)c2ccc([N+](=O)[O-])cc2)s1)C(F)(F)F (stereo unspecified),i,i,i,28,i,i,i,
COC(=O)c1ccc(CN(c2ccccc2Cl)S(C)(=O)=O)cc1,i,i,i,i,i,nt,nt,
